# Source: PubChem
# S1P1 ag pot: agonists and agonism potentiators of human S1P1 receptor. S1P1 CRE-bla cells, forskolin, beta-lactamase FRET, potentiator mode; S1P1 agonist co-added at EC20, 2 nM; 100% = saturating reference agonist, 0% = basal. actives 0.57% (n = 56,000). AID 449. activation, % at 9.5 µM;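 active = activation above a cutoff set at the mean activation of all tested compounds plus 3 SD, cut at about 54% in these data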;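 note: forskolin at 4 µM as EC80 and the EC20 agonist is SEW2871; 100% = SEW2871 at its EC100 plus forskolin at EC80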
# Target sequence (P21453 whole entry, looked up): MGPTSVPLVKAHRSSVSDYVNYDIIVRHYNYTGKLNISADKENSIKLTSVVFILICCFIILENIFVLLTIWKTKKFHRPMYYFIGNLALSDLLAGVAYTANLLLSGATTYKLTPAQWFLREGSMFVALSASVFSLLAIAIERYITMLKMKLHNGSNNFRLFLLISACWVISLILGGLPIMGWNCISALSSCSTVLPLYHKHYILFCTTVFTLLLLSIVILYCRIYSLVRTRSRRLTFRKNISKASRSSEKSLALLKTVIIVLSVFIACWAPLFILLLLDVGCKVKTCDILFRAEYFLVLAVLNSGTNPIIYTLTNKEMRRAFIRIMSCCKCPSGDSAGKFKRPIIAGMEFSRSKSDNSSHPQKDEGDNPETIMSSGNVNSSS
# S1P3 agonist: agonists of human S1P3 receptor; activation, % at 4.5 µM; Q99500; S1P3 NFAT-BLA reporter cells, agonism, FRET ratio; relative to 1 µM S1P, basal subtracted; AID 373; actives 0.1% (n = 60,000);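 active = activation above the screen-wide mean plus 3 SD, cut at about 4.5% in these data, passing the limit was not always enough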
#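 Assay system: stable CHO line with human S1P3, Gα16, NFAT-BLA reporter; Detection: FRET β-lactamase substrate fluorescence, excitation 405 nm, 460/535 nm emission ratio, background-subtracted; Read-out: percent activation versus median 1 µM S1P response, basal-subtracted, per plate; Incubation: cells plated overnight, compound 4 h 37 °C, substrate 2 h RT.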
# 5HT1a ag: activates the human 5-HT1a serotonin receptor. CHO 5-HT1a Ga15 NFAT-bla reporter, FRET ratio; 0% basal, 100% maximal reference agonist. activation, % at 10 µM. actives 0.56% (n = 65,000). AID 567;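 active = activation above the screen-wide mean activation plus 3 SD, cut at about 19% in these data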;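 note: 0% = DMSO wells and 100% = 5-CT at EC100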
# HTR1E agonist: activates the human 5-HT1E serotonin receptor; P28566; CHO 5-HT1E Ga15 NFAT-bla reporter, FRET; 0% DMSO wells, 100% control agonist wells; activation, % at 6 µM; actives 0.69% (n = 65,000); AID 574;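 active = activation above a set limit, the screen-wide mean activation plus 3 SD, cut at about 8.5% in these data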;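 note: 100% = positive control agonist at 1 µM giving full maximal response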
# HTR1E antagonist: blocks the human 5-HT1E serotonin receptor; AID 571; CHO 5-HT1E Ga15 NFAT-bla reporter, FRET, antagonist; actives 0.99% (n = 65,000); inhibition, % at 6 µM;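 active = inhibition above a set limit, the mean inhibition across every tested compound plus 3 SD, cut at about 29% in these data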;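 note: signal is the 460 over 535 nm emission ratio of beta-lactamase substrate; 0% = agonist plus DMSO wells and 100% = wells without agonist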
# 5HT1a antag: antagonists of human 5-HT1a serotonin receptor; CHO 5-HT1a Ga15 NFAT-bla reporter, antagonist mode; inhibition, % at 10 µM; P08908; actives 0.68% (n = 62,000);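 active = inhibition above the mean of all tested compounds plus 3 SD, cut at about 43% in these data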;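 note: receptor stimulated by 5-CT agonist at 100 nM near EC80; beta-lactamase reporter measured by ratiometric fluorescence of a cleavable substrate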
# Active calls of the source: *; . = no result shown. Rows were chosen to be rich in hits. Some 3% of all compounds tested hit in one or more screens of this group.
SMILES,S1P1 ag pot,S1P3 agonist,5HT1a ag,HTR1E agonist,HTR1E antagonist,5HT1a antag
CCOC(=O)N1CCN(C(=O)c2cn(CC)c3cc(N4CCN(C)CC4)c(F)cc3c2=O)CC1,7,0,0,0,-17,.
CCc1nnc(NC(=O)CSc2nnc(COc3ccccc3C)o2)s1,4,-1,1,8.9*,6,-6
Cc1c(Cl)cccc1NC(=O)CSc1nnc(CCNC(=O)OC(C)(C)C)o1,11,-1,2,-1,5,1
Cc1ccc(S(=O)(=O)Nc2cccc3ncccc23)s1,53,0,-3,1,81*,64*
Clc1ccc(CSc2nnc(-c3ccncc3)o2)cc1,97*,3,1,0,5,5
CC12CCC(C(=O)N3CCN(c4ccccc4)CC3)(CC1=O)C2(C)C (centres undefined),-8,-1,0,1,11,1
CCOC(=O)Cc1csc(NC(=O)COc2ccc(N(C)S(=O)(=O)c3cccs3)cc2)n1,.,.,-1,0,2,2
CN1CCN(C2=C(Cl)C(=O)N(Cc3ccccc3)C2=O)CC1,16,-2,0,17*,5,3
N#Cc1nc(COc2ccc(Cl)cc2)oc1N1CCCCCC1,.,-1,-2,0,15,28
COc1ccc(C2CC(c3cccc(OC)c3OC)n3nnnc3N2)cc1 (centres undefined),-8,-1,-1,0,2,-6
CCCCC(SCC(=O)Nc1ccccc1)C(=O)O (centres undefined),15,-1,10,-1,5,6
COc1ccccc1-c1cc(-c2cc(Cl)ccc2O)n[nH]1,7,-4,3,-1,8,.
CC(C)C(c1nnnn1Cc1cccs1)N1CCN(C2CCCC2)CC1 (centres undefined),2,0,31*,1,-2,17
O=C1CC(N2CCN(c3nc4ccccc4s3)CC2)C(=O)N1Cc1cccs1 (centres undefined),.,-1,0,0,8,3
Cc1ccccc1-n1c(=O)cc(N2CCN(Cc3ccccc3)CC2)[nH]c1=O,-9,0,-2,0,-6,5
Cc1sc2ncnc(Oc3ccc(-n4ccnc4)cc3)c2c1C,5,-1,298*,0,4,6
COC(=O)c1ccccc1NC1c2ccccc2C(=O)N1c1cccnc1 (centres undefined),-24,-1,56*,-1,13,12
c1ccc2c(c1)CCN(c1ncnc3c1[nH]c1ccccc13)C2,113*,-8,2,1,46*,.
CCOC(=O)c1c(NC(=O)CSc2nnc(-c3ccccc3C)n2C)sc(C(C)=O)c1C,16,-1,2,-1,25,4
COC(=O)CC(=O)Cc1nc(N)nc(Nc2ccc(C)c(C)c2)n1,6,-3,-3,52*,4,.
COc1ccccc1-c1cc(C(F)(F)F)nc(S(=O)(=O)CCCC(=O)NC(C)C)n1,-13,1,-1,5,48*,40
COc1ccc(-c2noc(CSc3nc(N)c(-c4ccccc4)c(=O)[nH]3)n2)cc1,.,0,1,0,8,6
CCC(c1nnnn1Cc1ccc2c(c1)OCO2)N1CCN(c2ccc(F)cc2)CC1 (centres undefined),-7,-2,-2,-1,8,44*
c1ccc(-n2ncc3c(N4CCN(c5ccccn5)CC4)nc(N4CCCCCC4)nc32)cc1,-7,-1,-6,1,6,6
COc1ccccc1N1CCN(CC(=O)c2ccc3ccn(C(C)=O)c3c2)CC1,16,-1,8,30*,8,15
SMILES,S1P1 ag pot,S1P3 agonist,5HT1a ag,HTR1E agonist,HTR1E antagonist,5HT1a antag
Cc1ccc(-c2nnc(N3CCCCC3)c3ccccc23)cc1S(=O)(=O)N1CCN(C)CC1,-2,-1,3,-1,31*,4
COc1ccc(C2CC(c3c(O)cc(C)oc3=O)=NCCS2)c(OC)c1 (centres undefined),43,-2,-4,-1,65*,39
CC(C)OCCCn1c(=N)c(C(N)=S)cc2c(=O)n3ccccc3nc21,-9,-3,6,0,-7,.
CC(C)(C)OC(=O)NCCc1nnc(S(=O)(=O)Cc2ccc(Cl)cc2Cl)o1,46,-2,0,-1,12,69*
Cc1ccc(CNc2cc(-c3nn4c(C)nnc4s3)ccc2C)s1,-61,-1,2,1,14,5
CC(=O)c1ccc(N2CCN(C(=O)c3ccc(OCc4c(C)noc4C)cc3)CC2)cc1,6,1,-2,0,5,-2
CCOC(=O)C(C(=O)Nc1nccs1)C1CCCCC1 (centres undefined),-14,-2,-2,-1,8,32
CCN(CC)CCCN1C(=O)C(=O)/C(=C(/O)c2ccccc2)C1c1ccccn1 (centres undefined),5,-4,2,0,5,.
CCOc1ccccc1NC(=O)CN(c1ccc(OC)cc1)S(=O)(=O)c1c(C)noc1C,-1,-1,-1,0,68*,35
CCOC(=O)N1CCN(C(=O)CN(c2ccc(OCc3ccccc3)cc2)S(C)(=O)=O)CC1,.,0,1,0,5,-2
CCNc1nc(NCC)n2c(SCc3nc4ccccc4c(=O)[nH]3)nnc2n1,-68,2,-3,-1,53*,11
Cc1ccc(-c2nc(NC(=O)CSc3nnnn3-c3ccccc3)ns2)cc1,-62,-1,2,0,-15,50*
COc1ccc2[nH]c3c(N4CCN(Cc5ccc6c(c5)OCO6)CC4)ncnc3c2c1,-10,-2,2,-1,29*,.
COc1ccc(-n2nnnc2S(=O)(=O)CC(=O)N2CCCCC2)cc1,110,-2,-1,-1,69*,92*
c1ccc(CCn2nnnc2C(c2cccnc2)N2CCN(c3ccccc3)CC2)cc1 (centres undefined),-1,-1,-1,9.9*,1,9
COc1ccc(CN(C(=O)CSc2nnc(-c3ccc(F)cc3)o2)c2ccc(F)cc2)cc1,11,0,2,0,-2,0
CCOC(=O)N1CCC(n2c(SCC(=O)NCc3ccccc3)nc3ccccc3c2=O)CC1,.,.,0,0,11,41
COCc1cc(C)nc(SCC(=O)Nc2cccc3cccnc23)c1C#N,-18,1,6,0,42*,1
COc1cccc(N2CCN(C3OC(=O)c4ccccc43)CC2)c1 (centres undefined),1,0,-1,23*,8,1
N#Cc1c(NC(=O)CCC(=O)O)sc2c1CCCC2,-4,-2,-1,0,-6,.
CCCn1c(SCc2nc(-c3cccs3)no2)nnc1-c1ccncc1,.,0,-4,0,0,-3
CCN1C(=O)c2ccccc2S(=O)c2ccc(C(=O)NC3CC3)cc21 (centres undefined),-23,0,-1,1,-2,-1
N#CCCN1CCN(C(=S)c2ccc(-c3cc(Cl)ccc3Cl)o2)CC1,14,0,-5,0,31*,10
CCOc1cc(C(=O)CSc2nnc(CNc3ccc(Cl)cc3)o2)ccc1NC(=O)CC,12,-1,-2,4,58*,32
